Test results as given in ChEMBL document CHEMBL4020844, “Regio- and Stereospecific Synthesis of Oridonin D-Ring Aziridinated Analogues for the Treatment of Triple-Negative Breast Cancer via Mediated Irreversible Covalent Warheads” (J Med Chem, 2018).
Activity calls are given as the source filed them. The calls are words filed in the database; no cut-off is given here.

What was measured:
[1] = Glutathione reactivity in pH 7.4 deuterated phosphate buffer assessed as reaction half life at 10 mg up to 120 mins in presence of 1.5 to 2 equiv of GSH by 1H NMR analysis; type: physicochemical; conditions: pH 7.4, 2 h
Outline: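 Glutathione (1.5–2 equiv) was incubated with compound at 37°C in DMSO-d6 mixed with sodium phosphate buffer in D2O, pH 7.4. Reactivity was monitored by 1H NMR.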

[2] = Glutathione reactivity in pH 7.4 deuterated phosphate buffer assessed as GSH adduct formation at 10 mg after 1 hr in presence of 1.5 to 2 equiv of GSH by HRMS analysis
MDA-MB-231 [3] = test: Antiproliferative activity against human MDA-MB-231 cells after 72 hrs by MTT assay; type: functional, cell-based
Outline: (§1)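 MTT proliferation assay. Cells were seeded at 1 × 10^4 per well and exposed to DMSO or compound at 0.1, 0.33, 1.0, 3.3 and 10 μM for 72 h. MTT reagent was added, and OD at 560 nm was read after 1 h at 37°C. Each concentration was tested in quadruplicate wells.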

MCF7 [4] = test: Antiproliferative activity against human MCF7 cells after 72 hrs by MTT assay; type: functional, cell-based; outline: as §1
MDA-MB-468 [5] = test: Antiproliferative activity against human MDA-MB-468 cells after 72 hrs by MTT assay; type: functional, cell-based; outline: as §1
SK-BR-3 [6] = test: Antiproliferative activity against human SK-BR-3 cells after 72 hrs by MTT assay; type: functional, cell-based; outline: as §1
MDA-MB-231 [7] = test: Inhibition of colony formation in human MDA-MB-231 cells after 2 weeks by crystal violet staining based assay; type: functional, cell-based
Outline: (§2)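 Cells were seeded at 600 per well (MDA-MB-231) or 800 per well (MDA-MB-468, SK-BR3, MCF-7). After 24 h they were exposed to 1, 5, 10, 15 or 20 μM, or DMSO, with medium plus compound renewed every 72 h for 2 weeks. Wells were PBS-washed, stained with 0.01% crystal violet for 10 min, washed, dried and photographed.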

SK-BR-3 [8] = test: Inhibition of colony formation in human SK-BR-3 cells after 2 weeks by crystal violet staining based assay; type: functional, cell-based; outline: as §2
MDA-MB-468 [9] = test: Inhibition of colony formation in human MDA-MB-468 cells after 2 weeks by crystal violet staining based assay; type: functional, cell-based; outline: as §2
MCF7 [10] = test: Inhibition of colony formation in human MCF7 cells after 2 weeks by crystal violet staining based assay; type: functional, cell-based; outline: as §2
MDA-MB-231 [11] = test: Induction of apoptosis in human MDA-MB-231 cells after 48 hrs by Annexin V-FITC/propidium iodide staining based flow cytometry; type: functional, cell-based
MDA-MB-231 [12] = test: Induction of apoptosis in human MDA-MB-231 cells assessed as live cells at 1 uM after 48 hrs by Annexin V-FITC/propidium iodide staining based flow cytometry (reference value: 90.35%); type: functional
MDA-MB-231 [13] = test: Induction of apoptosis in human MDA-MB-231 cells assessed as early apoptotic cells at 1 uM after 48 hrs by Annexin V-FITC/propidium iodide staining based flow cytometry (reference value: 1.85%); type: functional
MDA-MB-231 [14] = test: Induction of apoptosis in human MDA-MB-231 cells assessed as late apoptotic cells at 1 uM after 48 hrs by Annexin V-FITC/propidium iodide staining based flow cytometry (reference value: 6.3%); type: functional
MDA-MB-231 [15] = test: Induction of apoptosis in human MDA-MB-231 cells assessed as dead cells at 1 uM after 48 hrs by Annexin V-FITC/propidium iodide staining based flow cytometry (reference value: 1.5%); type: functional
MDA-MB-231 [16] = test: Induction of apoptosis in human MDA-MB-231 cells assessed as live cells at 5 uM after 48 hrs by Annexin V-FITC/propidium iodide staining based flow cytometry (reference value: 90.35%); type: functional
MDA-MB-231 [17] = test: Induction of apoptosis in human MDA-MB-231 cells assessed as early apoptotic cells at 5 uM after 48 hrs by Annexin V-FITC/propidium iodide staining based flow cytometry (reference value: 1.85%); type: functional
MDA-MB-231 [18] = test: Induction of apoptosis in human MDA-MB-231 cells assessed as late apoptotic cells at 5 uM after 48 hrs by Annexin V-FITC/propidium iodide staining based flow cytometry (reference value: 6.3%); type: functional
MDA-MB-231 [19] = test: Induction of apoptosis in human MDA-MB-231 cells assessed as dead cells at 5 uM after 48 hrs by Annexin V-FITC/propidium iodide staining based flow cytometry (reference value: 1.5%); type: functional
MDA-MB-231 [20] = test: Induction of apoptosis in human MDA-MB-231 cells assessed as live cells at 10 uM after 48 hrs by Annexin V-FITC/propidium iodide staining based flow cytometry (reference value: 90.35%); type: functional
MDA-MB-231 [21] = test: Induction of apoptosis in human MDA-MB-231 cells assessed as early apoptotic cells at 10 uM after 48 hrs by Annexin V-FITC/propidium iodide staining based flow cytometry (reference value: 1.85%); type: functional
MDA-MB-231 [22] = test: Induction of apoptosis in human MDA-MB-231 cells assessed as late apoptotic cells at 10 uM after 48 hrs by Annexin V-FITC/propidium iodide staining based flow cytometry (reference value: 6.3%); type: functional
MDA-MB-231 [23] = test: Induction of apoptosis in human MDA-MB-231 cells assessed as dead cells at 10 uM after 48 hrs by Annexin V-FITC/propidium iodide staining based flow cytometry (reference value: 1.5%); type: functional
MDA-MB-231 [24] = test: Induction of apoptosis in human MDA-MB-231 cells assessed as live cells at 15 uM after 48 hrs by Annexin V-FITC/propidium iodide staining based flow cytometry (reference value: 90.35%); type: functional
MDA-MB-231 [25] = test: Induction of apoptosis in human MDA-MB-231 cells assessed as early apoptotic cells at 15 uM after 48 hrs by Annexin V-FITC/propidium iodide staining based flow cytometry (reference value: 1.85%); type: functional
MDA-MB-231 [26] = test: Induction of apoptosis in human MDA-MB-231 cells assessed as late apoptotic cells at 15 uM after 48 hrs by Annexin V-FITC/propidium iodide staining based flow cytometry (reference value: 6.3%); type: functional
MDA-MB-231 [27] = test: Induction of apoptosis in human MDA-MB-231 cells assessed as live cells at 20 uM after 48 hrs by Annexin V-FITC/propidium iodide staining based flow cytometry (reference value: 90.35%); type: functional
MDA-MB-231 [28] = test: Induction of apoptosis in human MDA-MB-231 cells assessed as early apoptotic cells at 20 uM after 48 hrs by Annexin V-FITC/propidium iodide staining based flow cytometry (reference value: 1.85%); type: functional
MDA-MB-231 [29] = test: Induction of apoptosis in human MDA-MB-231 cells assessed as late apoptotic cells at 20 uM after 48 hrs by Annexin V-FITC/propidium iodide staining based flow cytometry (reference value: 6.3%); type: functional
MDA-MB-231 [30] = test: Induction of apoptosis in human MDA-MB-231 cells assessed as dead cells at 20 uM after 48 hrs by Annexin V-FITC/propidium iodide staining based flow cytometry (reference value: 1.5%); type: functional
MDA-MB-231 [31] = test: Induction of apoptosis in human MDA-MB-231 cells assessed as upregulation of cleaved PARP after 48 hrs by Western blot analysis; type: functional, cell-based
Outline: (§3)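 MDA-MB-231 cells were exposed to DMSO or compound at several concentrations for 48 h, then lysed. Protein was measured by Bradford with a BSA standard. 40 μg total protein was run on SDS-PAGE and transferred to nitrocellulose, then blocked with 5% milk. Primary antibodies were applied overnight: Bcl-2 1:200, cleaved PARP 1:500, NF-κB 1:1000, Bax 1:1000, β-actin 1:2000. Detection was by ECL.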

MDA-MB-231 [32] = test: Downregulation of NF-kB p65 protein expression in human MDA-MB-231 cells after 48 hrs by Western blot analysis; type: functional, cell-based; outline: as §3
MDA-MB-231 [33] = test: Induction of apoptosis in human MDA-MB-231 cells assessed as reduction in Bcl2 to Bax ratio at 1 to 20 uM after 48 hrs by Western blot analysis; type: functional, cell-based; outline: as §3
MDA-MB-231 [34] = test: Antitumor activity against human MDA-MB-231 cells xenografted in nude mouse assessed as tumor growth inhibition at 10 to 15 mg/kg, ip daily for 10 days; type: functional, organism-based
Outline: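 Orthotopic model: female nude mice, 6–8 weeks old. MDA-MB-231 cells (1.0 × 10^6 in PBS) were injected into the no. 3 mammary fat pad, and mice were randomized into 4 groups. Once tumors reached 80–100 mm3, mice received 10 or 15 mg/kg daily by intraperitoneal injection in DMSO vehicle. Tumor volume (0.5 × L × W2) and body weight were measured daily. Mean ± SEM.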

MCF-10A = test: Antiproliferative activity against human MCF10A cells up to 100 uM after 48 hrs by MTT assay

## C=CC(=O)N1CC12C(=O)[C@@]13[C@@H]4OC(C)(C)O[C@@]15OC[C@@]1([C@H]([C@@H]5O)C(C)(C)CC[C@@H]1O)[C@@H]3CC[C@H]42 (some centres not stated)
[1]
  t1/2: 30 to 60 min
[2]
  Drug metabolism: Metabolite detected
MDA-MB-231 [3]
  Activity: Dose-dependent effect
MDA-MB-231 [3]; MDA-MB-231, 72 h
  IC50: 8.32 µM
MCF7 [4]
  Activity: Dose-dependent effect
MCF7 [4]; MCF7, 72 h
  IC50: 9.39 µM
MDA-MB-468 [5]
  Activity: Dose-dependent effect
SK-BR-3 [6]
  Activity: Dose-dependent effect
MDA-MB-231 [7]
  inhibition: Active
SK-BR-3 [8]
  inhibition: Active
MDA-MB-468 [9]
  inhibition: Active
MCF7 [10]
  inhibition: Active
MDA-MB-231 [11]
  Activity: Dose-dependent effect
MDA-MB-231 [12]
  Activity: 89.5%
MDA-MB-231 [13]
  Activity: 2.5%
MDA-MB-231 [14]
  Activity: 6.05%
MDA-MB-231 [15]
  Activity: 1.95%
MDA-MB-231 [16]
  Activity: 87.95%
MDA-MB-231 [17]
  Activity: 3.6%
MDA-MB-231 [18]
  Activity: 6.7%
MDA-MB-231 [19]
  Activity: 1.75%
MDA-MB-231 [20]
  Activity: 79.05%
MDA-MB-231 [21]
  Activity: 5.45%
MDA-MB-231 [22]
  Activity: 12.75%
MDA-MB-231 [23]
  Activity: 2.75%
MDA-MB-231 [24]
  Activity: 70.25%
MDA-MB-231 [25]
  Activity: 5.2%
MDA-MB-231 [26]
  Activity: 21.6%
MDA-MB-231 [27]
  Activity: 50.35%
MDA-MB-231 [28]
  Activity: 2.95%
MDA-MB-231 [29]
  Activity: 44.65%
MDA-MB-231 [30]
  Activity: 2.05%
MDA-MB-231 [31]
  Activity: Dose-dependent effect
MDA-MB-231 [32]
  Activity: Dose-dependent effect
MDA-MB-231 [33]
  Activity: Active
MDA-MB-231 [34]
  TGI: Active
MCF-10A
  Activity: Non-Toxic
